SMILES strings stand for the structures. Active and inactive are the calls of the source. The rule behind the calls is not given here.

Data set [1] deals with Mus musculus. Put plainly: Neurotoxicity in CF1 mouse at 100 mg/kg, ip after 4 hrs by rotarod test. Format: toxicity, organism-based. Also noted: dose 100 mg/kg, route intraperitoneal. As to conditions: in vivo. In outline: (§1)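 Rotorod neurotoxicity in male CF-1 mice (18–25 g) after i.p. compound in 0.5% methyl cellulose/water or PEG 200 at 30, 100 or 300 mg/kg; reported as number showing toxicity/number tested.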
(The rotarod test checks motor coordination on a turning rod.)

Data set [2] concerns Mus musculus. Nature of the data set: Neurotoxicity in CF1 mouse at 300 mg/kg, ip after 4 hrs by rotarod test. Format: toxicity, organism-based. As to conditions: in vivo. Set-up: dose 300 mg/kg, route intraperitoneal. In outline: as §1
The test system of data set [3] is Mus musculus. Nature of the data set: Anticonvulsant activity in CF1 mouse assessed as protection against 6 Hz electric shock-induced seizures at 100 mg/kg, ip after 0.25 hrs. In kind it is functional, organism-based. Set-up: dose 100 mg/kg. The method, boiled down: (§2)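 Male CF-1 albino mice (18–25 g), compound suspended in 0.5% methyl cellulose/water or PEG 200, given i.p.; four mice per time point (0.25, 0.5, 1.0, 2.0, 4 h) challenged via corneal electrodes at 6 Hz, 32 mA for 3 s, current eliciting psychomotor seizure in 97% of animals; reported as protected/tested.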

Data set [4] relates to Mus musculus. Nature of the data set: Anticonvulsant activity in CF1 mouse assessed as protection against 6 Hz electric shock-induced seizures at 100 mg/kg, ip after 0.5 hrs. Format: functional, organism-based. Also noted: dose 100 mg/kg. The method, boiled down: as §2
Data set [5] deals with Mus musculus. Nature of the data set: Anticonvulsant activity in CF1 mouse assessed as protection against 6 Hz electric shock-induced seizures at 100 mg/kg, ip after 1 hr. Set-up: dose 100 mg/kg. In kind it is functional, organism-based. In outline:
as §2

Data set [6] deals with Mus musculus. Nature of the data set: Anticonvulsant activity in CF1 mouse assessed as protection against 6 Hz electric shock-induced seizures at 100 mg/kg, ip after 2 hrs. In kind it is functional, organism-based. Set-up: dose 100 mg/kg. In outline:
as §2

Data set [7] concerns Mus musculus. Nature of the data set: Anticonvulsant activity in CF1 mouse assessed as protection against 6 Hz electric shock-induced seizures at 100 mg/kg, ip after 4 hrs. In kind it is functional, organism-based. Set-up: dose 100 mg/kg. The method, boiled down:
as §2

In data set [8] the test system is Mus musculus. Put plainly: Anticonvulsant activity in CF1 mouse assessed as protection against maximal electroshock-induced seizures at 30 mg/kg, ip after 0.5 hrs. Also noted: dose 30 mg/kg. In kind it is functional, organism-based. The method, boiled down: (§3)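 Male CF-1 albino mice (18–25 g), dosed i.p. at 30, 100 or 300 mg/kg in 0.5% methyl cellulose/water or PEG 200 (0.01 ml/g); tested at intervals after dosing; protection = abolition of hind limb tonic extensor component of MES seizure; scored as protected/tested.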
A general note: The maximal electroshock test induces tonic seizures with an electrical stimulus.

The subject of data set [9] is Mus musculus. Put plainly: Anticonvulsant activity in CF1 mouse assessed as protection against maximal electroshock-induced seizures at 30 mg/kg, ip after 4 hrs. In kind it is functional, organism-based. Set-up: dose 30 mg/kg. The method, boiled down: as §3
Data set [10] has as its system Mus musculus. Put plainly: Anticonvulsant activity in CF1 mouse assessed as protection against maximal electroshock-induced seizures at 100 mg/kg, ip after 0.5 hrs. Set-up: dose 100 mg/kg. Format: functional, organism-based. The method, boiled down: as §3
For data set [11], the system named is Mus musculus. Put plainly: Anticonvulsant activity in CF1 mouse assessed as protection against maximal electroshock-induced seizures at 100 mg/kg, ip after 4 hrs. Set-up: dose 100 mg/kg. In kind it is functional, organism-based. In outline: as §3
Data set [12] deals with Mus musculus. Nature of the data set: Anticonvulsant activity in CF1 mouse assessed as protection against maximal electroshock-induced seizures at 300 mg/kg, ip after 0.5 hrs. Format: functional, organism-based. Set-up: dose 300 mg/kg. In outline:
as §3

The subject of data set [13] is Mus musculus. Put plainly: Anticonvulsant activity in CF1 mouse assessed as protection against maximal electroshock-induced seizures at 300 mg/kg, ip after 4 hrs. In kind it is functional, organism-based. Also noted: dose 300 mg/kg. The method, boiled down:
as §3

Data set [14] concerns Mus musculus. Nature of the data set: Anticonvulsant activity in CF1 mouse assessed as protection against subcutaneous metrazole-induced seizures at 30 mg/kg, ip after 0.5 hrs. In kind it is functional, organism-based. Set-up: dose 30 mg/kg.
Data set [15] concerns Mus musculus. Nature of the data set: Anticonvulsant activity in CF1 mouse assessed as protection against subcutaneous metrazole-induced seizures at 30 mg/kg, ip after 4 hrs. Format: functional, organism-based. Set-up: dose 30 mg/kg.
Data set [16] relates to Mus musculus. Put plainly: Anticonvulsant activity in CF1 mouse assessed as protection against subcutaneous metrazole-induced seizures at 100 mg/kg, ip after 0.5 hrs. Set-up: dose 100 mg/kg. In kind it is functional, organism-based.
Data set [17] has as its system Mus musculus. Nature of the data set: Anticonvulsant activity in CF1 mouse assessed as protection against subcutaneous metrazole-induced seizures at 100 mg/kg, ip after 4 hrs. Set-up: dose 100 mg/kg. In kind it is functional, organism-based.
For data set [18], the system named is Mus musculus. Put plainly: Anticonvulsant activity in CF1 mouse assessed as protection against subcutaneous metrazole-induced seizures at 300 mg/kg, ip after 0.5 hrs. In kind it is functional, organism-based. Set-up: dose 300 mg/kg.
For data set [19], the system named is Mus musculus. Put plainly: Anticonvulsant activity in CF1 mouse assessed as protection against subcutaneous metrazole-induced seizures at 300 mg/kg, ip after 4 hrs. Format: functional, organism-based. Set-up: dose 300 mg/kg.
Data set [20] has as its system Mus musculus. Put plainly: Neurotoxicity in CF1 mouse at 30 mg/kg, ip after 0.5 hrs by rotarod test. Format: toxicity, organism-based. Set-up: dose 30 mg/kg, route intraperitoneal. As to conditions: in vivo. In outline: as §1
The subject of data set [21] is Mus musculus. Put plainly: Neurotoxicity in CF1 mouse at 300 mg/kg, ip after 0.5 hrs by rotarod test. Format: toxicity, organism-based. Set-up: dose 300 mg/kg, route intraperitoneal. As to conditions: in vivo. In outline: as §1
Data set [22] deals with Mus musculus. Nature of the data set: Neurotoxicity in CF1 mouse at 30 mg/kg, ip after 4 hrs by rotarod test. In kind it is toxicity, organism-based. Also noted: dose 30 mg/kg, route intraperitoneal. As to conditions: in vivo. The method, boiled down: as §1
The test system of data set [23] is Mus musculus. Put plainly: Neurotoxicity in CF1 mouse at 100 mg/kg, ip after 0.5 hrs by rotarod test. Format: toxicity, organism-based. Also noted: dose 100 mg/kg, route intraperitoneal. As to conditions: in vivo. In outline: as §1

Regarding `CCCOc1c(C(=O)NN=C(c2ccccc2)c2ccccc2)sc(C(=O)NN=C(c2ccccc2)c2ccccc2)c1OCCC`, the Activity entry with Mus musculus [1], with Mus musculus [2], in the data set with Mus musculus [20], with Mus musculus [21] and in the data set with Mus musculus [22] was “Non-toxic” each time. The outcome in the data set with Mus musculus [3], in the data set on Mus musculus [4], with Mus musculus [5], with Mus musculus [6], in the data set on Mus musculus [7] and in the data set on Mus musculus [8] was inactive. Besides, the outcome in the data set with Mus musculus [9], with Mus musculus [10], with Mus musculus [11], in the data set with Mus musculus [12], in the data set with Mus musculus [13] and in the data set with Mus musculus [14] was inactive. Besides, the result in the data set on Mus musculus [15], in the data set on Mus musculus [16], with Mus musculus [17], in the data set on Mus musculus [18] and with Mus musculus [19] was inactive.

For `CCCOc1c(C(=O)N/N=C(\c2ccccc2)c2ccc(Br)s2)sc(C(=O)N/N=C(\c2ccccc2)c2ccc(Br)s2)c1OCCC`, the Activity entry with Mus musculus [1] is “Toxic”; in the data set on Mus musculus [2], “Non-toxic”; in the data set on Mus musculus [20], “Non-toxic”; with Mus musculus [23], “Toxic”; in the data set on Mus musculus [21], “Toxic”; with Mus musculus [22] it was “Non-toxic”. Moreover, the outcome in the data set on Mus musculus [3], in the data set with Mus musculus [4], with Mus musculus [5], in the data set on Mus musculus [6], with Mus musculus [7] and in the data set on Mus musculus [8] was inactive. Moreover, the outcome in the data set on Mus musculus [9], in the data set with Mus musculus [10], in the data set with Mus musculus [11], with Mus musculus [12], with Mus musculus [13] and in the data set with Mus musculus [14] was inactive. Also, the outcome in the data set on Mus musculus [15], with Mus musculus [16], in the data set on Mus musculus [17], in the data set on Mus musculus [18] and with Mus musculus [19] was inactive.
